Measurements as given in ChEMBL document CHEMBL1128224 (J Med Chem, 1995).
pKi: −log10 of the molar value.

Experiments:
Mu-type opioid receptor = Mu-type opioid receptor (Cavia porcellus, UniProt P97266); experiment: The opioid receptor affinity(Ki) was evaluated by competition with [3H]DAMGO (mu) on guinea pig brain membranes; parameters: species or system Membrane
[1] = target: Kappa-type opioid receptor (Cavia porcellus) (UniProt P41144); experiment: IC50 ratio was measured on ethylketazocine (Opioid receptor kappa 1) in the guinea pig ileal longitudinal muscle(GPI) preparation
[2] = target: Delta-type opioid receptor (Mus musculus) (UniProt P32300); experiment: IC50 ratio was measured on DADLE (delta) in the mouse vas deferens (MVD) preparation
[3] = target: Delta-type opioid receptor (Mus musculus) (UniProt P32300); experiment: The antagonist potencies mediated through […] were expressed as Ke values calculated on DADLE(delta) in the mouse vas deferens(MVD) preparation; type: functional
In short: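 In electrically stimulated mouse vas deferens with DADLE as agonist, antagonist was preincubated 15 min at 100 nM unless otherwise specified. Ke = [antagonist]/(IC50 ratio − 1) from the Schild relationship, averaged over at least three IC50 ratio determinations.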

[4] = target: Mu-type opioid receptor (Cavia porcellus) (UniProt P97266); experiment: IC50 ratio was measured on Morphine(mu) in the guinea pig ileal longitudinal muscle(GPI) preparation; type: tissue-based; settings: Muscle tissue
[5] = target: T1, Opioid receptors; delta & kappa (Homo sapiens) (UniProt P41145+P41143); experiment: Selectivity as the ratio of IC50 value against delta receptor to that of kappa receptor.; type: protein assay
[6] = target: T2, Opioid receptors; mu & delta (Homo sapiens) (UniProt P41143+P35372); experiment: Selectivity as the ratio of IC50 value against delta receptor to that of mu receptor.; type: protein assay
[7] = target: T1, Opioid receptors; delta & kappa (Homo sapiens); experiment: Selectivity as the ratio of Ki value towards kappa receptor to that of delta 1 receptor.; type: protein assay
[8] = target: T2, Opioid receptors; mu & delta (Homo sapiens); experiment: Selectivity as the ratio of Ki value towards mu receptor to that of delta 1 receptor.; type: protein assay
[9] = target: Kappa-type opioid receptor (Cavia porcellus, UniProt P41144); experiment: The opioid receptor affinity(Ki) was evaluated by competition with 9 (Opioid receptor kappa 1) on guinea pig brain membranes; parameters: species or system Membrane
Mus musculus [10] = experiment: Intracerebroventricular dose required to produce an equivalnet antagonism of DPDPE-induced antinociception.; type: functional
In short: (§1)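 In the mouse tail-flick assay against DPDPE-induced antinociception, the antagonist was given icv or iv. […] The iv/icv value is the ratio of these two doses.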

Mus musculus [11] = experiment: Intravenous dose required to produce an equivalnet antagonism of DPDPE-induced antinociception.; type: functional; in short: as §1
[12] = target: Mu-type opioid receptor (Mus musculus) (UniProt P42866); experiment: Antagonist activity against the mu opioid receptor using morphine as agonist at 20 pmol/kg (icv) was determined as ratio of ED50 of antagonist to the control (ED50 of control = 9.7 (8.6-10.9) umol/kg); type: functional
[13] = (§2) Antagonist activity against the delta1 opioid receptor using DPDPE as agonist at 20 pmol/kg (icv) was determined as ratio of ED50 of antagonist to the control (ED50 of control = 8.6 (6.5-11.1) nmol/kg); type: functional
[14] = target: Delta-type opioid receptor (Homo sapiens) (UniProt P41143); settings: 0.8 umol/kg
[15] = target: Delta-type opioid receptor (Mus musculus) (UniProt P32300); experiment: as §2; type: functional
[16] = target: Kappa-type opioid receptor (Mus musculus) (UniProt P33534); experiment: Antagonist activity against the kappa opioid receptor using U-50,488H as agonist at 20 pmol/kg (icv) was determined as ratio of ED50 of antagonist to the control (ED50 of control = 27.3 (8.5-52.8) umol/kg); type: functional
[17] = Ratio of iv dose to that of icv.; type: functional; in short: as §1

SMILES | pKi (Mu-type opioid receptor) | IC50 ratio [1] | IC50 ratio [2] | Ke [3] | IC50 ratio [4] | Selectivity [5] | Selectivity [6] | Selectivity [7] | Selectivity [8] | pKi [9] | Dose (Mus musculus [10]) | Dose (Mus musculus [11]) | ED50 ratio [12] | ED50 ratio [13] | ED50 ratio [14] | ED50 ratio [15] | ED50 ratio [16] | Ratio [17]
O=C(O)c1cccc2c3c([nH]c12)[C@@H]1Oc2c(O)ccc4c2C12CCN(CC1CC1)C(C4)[C@]2(O)C3 (some centres not stated) | 7.62 | 1 | 25 | 0.4 nM | 2 | 231 | 122 | 3250 | 1850 |  |  |  |  |  |  |  |  | 
NCCC[C@@H](NC(=O)c1cccc2c3c([nH]c12)[C@@H]1Oc2c(O)ccc4c2C12CCN(CC1CC1)C(C4)[C@]2(O)C3)C(=O)O (some centres not stated) | 6.87 | 0.9 | 58 | 1.8 nM | 3 | 63 | 20 | 320 | 756 | 7.24 |  |  |  |  |  |  |  | 
O=C(O)C[C@@H](NC(=O)c1cccc2c3c([nH]c12)[C@@H]1Oc2c(O)ccc4c2C12CCN(CC1CC1)C(C4)[C@]2(O)C3)C(=O)O (some centres not stated) | 6.43 | 2.1 | 89 | 1.1 nM | 1.3 | 30 | 67 | 6250 | 2570 | 6.05 | 12.5 pM/kg | 0.62 µM/kg | 1 | 2.6 | 2.3 |  |  | 
NCCCC[C@@H](NC(=O)c1cccc2c3c([nH]c12)[C@@H]1Oc2c(O)ccc4c2C12CCN(CC1CC1)C(C4)[C@]2(O)C3)C(=O)O (some centres not stated) | 6.66 | 1.1 | 20 | 5.2 nM | 1 | 20 | 20 | 134 | 719 | 7.39 |  |  |  |  |  |  |  | 
Oc1ccc2c3c1O[C@H]1c4[nH]c5ccccc5c4C[C@@]4(O)[C@@H](C2)N(CC2CC2)CC[C@]314 [NALTRINDOLE] |  |  |  | 0.2 nM |  |  |  |  |  |  | 300 pM/kg | 2.19 µM/kg |  |  |  |  |  | 
N=C(N)NCCC[C@@H](NC(=O)c1cccc2c3c([nH]c12)[C@@H]1Oc2c(O)ccc4c2C12CCN(CC1CC1)C(C4)[C@]2(O)C3)C(=O)O (some centres not stated) | 6.48 | 1.2 | 31 | 3.3 nM | 1.3 | 27 | 24 | 1180 | 2100 | 6.73 |  |  |  |  |  |  |  | 
O=C(O)CNC(=O)c1cccc2c3c([nH]c12)[C@@H]1Oc2c(O)ccc4c2C12CCN(CC1CC1)C(C4)[C@]2(O)C3 (some centres not stated) | 6.69 | 1.1 | 32 | 3.2 nM | 1.5 | 30 | 21 | 30000 | 38200 |  | 4.7 pM/kg | 0.53 µM/kg | 0.9 |  |  | 5.3 | 0.8 | 112766
